The text below walks through data of ChEMBL document CHEMBL3526081 (Drug Metab Dispos, 2011).

The target of one data set is Cytochrome P450 3A4 (Homo sapiens, UniProt P08684). As to the kind of experiment: Drug level in human recombinant CYP3A4 expressed in insect cells coexpressing NADPH-P450 reductase measured per pmol of enzyme treated with 50 uM cinobufagin at 37 degC after 30 mins by UFLC-DAD-ESI-MS analysis. The settings on record: 0.5 h.
A short description of data set [1]: Drug level in Swiss-Hauschka (ICR) mouse liver microsomes treated with 100 uM cinobufagin at 37 degC after 30 mins by UFLC-ESI-MS analysis in presence of NADPH-generating system. Format: ADME. The settings on record: 0.5 h. An outline of the steps: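 Liver microsomes (0.3 mg protein/ml) incubated with 100 µM substrate at 37°C for 30 min, in 100 mM potassium phosphate pH 7.4 with NADPH-generating system (1 mM NADP+, 10 mM glucose 6-phosphate, 1 unit/ml G6PDH, 4 mM MgCl2). Acetonitrile ≤1% final. Stopped with ice-cold acetonitrile and centrifuged. Metabolites identified by UFLC-ESI-MS and quantified by UFLC-DAD at 294 nm against authentic standard curves.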

The target in another data set is Cytochrome P450 2E1 (Homo sapiens, UniProt P05181). The data set can be described thus: Drug level in human recombinant CYP2E1 expressed in insect cells coexpressing NADPH-P450 reductase measured per pmol of enzyme treated with 50 uM cinobufagin at 37 degC after 30 mins by UFLC-DAD-ESI-MS analysis. The settings on record: 0.5 h.
Sequence of Cytochrome P450 2E1 (P05181 whole entry): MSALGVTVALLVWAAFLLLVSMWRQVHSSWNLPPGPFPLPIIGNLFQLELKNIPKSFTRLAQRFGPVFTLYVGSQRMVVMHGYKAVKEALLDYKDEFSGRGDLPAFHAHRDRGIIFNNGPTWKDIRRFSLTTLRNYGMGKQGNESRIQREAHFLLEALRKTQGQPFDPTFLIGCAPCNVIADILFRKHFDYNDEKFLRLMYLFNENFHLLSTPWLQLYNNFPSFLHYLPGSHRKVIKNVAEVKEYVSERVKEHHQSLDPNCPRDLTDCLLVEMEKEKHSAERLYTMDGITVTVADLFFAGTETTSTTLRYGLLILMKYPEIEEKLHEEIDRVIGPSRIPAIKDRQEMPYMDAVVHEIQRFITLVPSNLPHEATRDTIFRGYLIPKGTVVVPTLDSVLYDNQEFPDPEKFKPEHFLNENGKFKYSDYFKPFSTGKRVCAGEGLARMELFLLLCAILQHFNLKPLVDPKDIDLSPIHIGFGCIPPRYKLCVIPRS
The target of a further data set is T1, Cytochrome P450 2A6 (Homo sapiens, UniProt P11509).
T1 sequence (P11509 whole entry): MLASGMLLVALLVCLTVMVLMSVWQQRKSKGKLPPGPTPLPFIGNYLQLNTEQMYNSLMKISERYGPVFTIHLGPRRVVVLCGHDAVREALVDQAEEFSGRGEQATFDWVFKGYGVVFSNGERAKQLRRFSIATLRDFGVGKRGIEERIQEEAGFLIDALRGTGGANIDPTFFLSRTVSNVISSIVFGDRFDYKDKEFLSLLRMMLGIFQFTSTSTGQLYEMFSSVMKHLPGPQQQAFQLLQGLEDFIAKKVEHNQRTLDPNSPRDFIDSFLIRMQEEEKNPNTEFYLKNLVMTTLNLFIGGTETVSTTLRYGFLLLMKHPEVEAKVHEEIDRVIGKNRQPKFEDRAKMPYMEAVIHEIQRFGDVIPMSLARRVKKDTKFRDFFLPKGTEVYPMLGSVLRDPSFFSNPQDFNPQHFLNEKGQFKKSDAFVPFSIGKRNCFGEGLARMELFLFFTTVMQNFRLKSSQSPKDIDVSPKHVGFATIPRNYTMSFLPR
The data set can be described thus: Drug level in human recombinant CYP2A6 expressed in insect cells coexpressing NADPH-P450 reductase measured per pmol of enzyme treated with 50 uM cinobufagin at 37 degC after 30 mins by UFLC-DAD-ESI-MS analysis. The settings on record: 0.5 h.

In a further data set the target is Cytochrome P450 2C9 (Homo sapiens, UniProt P11712). The data set can be described thus: Drug level in human recombinant CYP2C9 expressed in insect cells coexpressing NADPH-P450 reductase measured per pmol of enzyme treated with 50 uM cinobufagin at 37 degC after 30 mins by UFLC-DAD-ESI-MS analysis. The settings on record: 0.5 h.
Sequence of Cytochrome P450 2C9 (P11712 whole entry): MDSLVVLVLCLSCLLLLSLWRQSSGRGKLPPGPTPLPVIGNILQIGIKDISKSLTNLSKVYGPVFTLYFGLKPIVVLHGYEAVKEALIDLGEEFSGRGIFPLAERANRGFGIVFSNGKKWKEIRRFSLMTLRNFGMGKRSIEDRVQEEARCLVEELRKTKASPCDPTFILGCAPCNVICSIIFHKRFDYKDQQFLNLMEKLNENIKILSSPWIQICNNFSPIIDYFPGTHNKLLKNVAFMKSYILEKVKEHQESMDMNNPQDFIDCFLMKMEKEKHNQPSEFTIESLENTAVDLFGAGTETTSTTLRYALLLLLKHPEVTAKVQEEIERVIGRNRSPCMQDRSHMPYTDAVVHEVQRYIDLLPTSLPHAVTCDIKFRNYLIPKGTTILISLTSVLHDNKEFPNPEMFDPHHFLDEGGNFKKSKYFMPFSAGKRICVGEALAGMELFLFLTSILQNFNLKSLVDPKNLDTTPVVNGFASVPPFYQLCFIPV
Data set [2] in a line: Cytotoxicity against human Bel7402 cells assessed as againsthibition of cell growth after 72 hrs. Format: cell-based. The settings on record: Bel-7402, 72 h. In a few lines:
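Bel-7402 hepatoma cells grown in RPMI 1640 with 10% FBS and 1% penicillin/streptomycin, trypsinised, seeded and exposed to serial dilutions for 72 h at 37°C.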

The target of the next data set is T2, Cytochrome P450 2C8 (Homo sapiens, UniProt P10632).
T2 sequence (P10632 whole entry): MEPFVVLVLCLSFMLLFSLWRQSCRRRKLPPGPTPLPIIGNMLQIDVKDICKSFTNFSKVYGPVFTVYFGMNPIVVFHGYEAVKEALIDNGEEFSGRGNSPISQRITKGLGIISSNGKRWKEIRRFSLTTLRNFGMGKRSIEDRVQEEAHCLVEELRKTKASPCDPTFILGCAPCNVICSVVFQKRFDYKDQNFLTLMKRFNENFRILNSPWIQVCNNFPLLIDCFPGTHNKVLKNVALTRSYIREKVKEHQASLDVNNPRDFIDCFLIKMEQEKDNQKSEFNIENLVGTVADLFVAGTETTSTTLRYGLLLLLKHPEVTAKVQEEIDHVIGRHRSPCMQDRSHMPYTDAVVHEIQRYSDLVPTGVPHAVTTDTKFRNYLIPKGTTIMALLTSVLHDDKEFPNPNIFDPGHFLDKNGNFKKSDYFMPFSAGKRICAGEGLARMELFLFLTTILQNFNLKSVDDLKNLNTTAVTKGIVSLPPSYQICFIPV
The data set can be described thus: Drug level in human recombinant CYP2C8 expressed in insect cells coexpressing NADPH-P450 reductase measured per pmol of enzyme treated with 50 uM cinobufagin at 37 degC after 30 mins by UFLC-DAD-ESI-MS analysis. The settings on record: 0.5 h.

The next data set has as its target T3, Cytochrome P450 1A2 (Homo sapiens, UniProt P05177).
T3 sequence (P05177 whole entry): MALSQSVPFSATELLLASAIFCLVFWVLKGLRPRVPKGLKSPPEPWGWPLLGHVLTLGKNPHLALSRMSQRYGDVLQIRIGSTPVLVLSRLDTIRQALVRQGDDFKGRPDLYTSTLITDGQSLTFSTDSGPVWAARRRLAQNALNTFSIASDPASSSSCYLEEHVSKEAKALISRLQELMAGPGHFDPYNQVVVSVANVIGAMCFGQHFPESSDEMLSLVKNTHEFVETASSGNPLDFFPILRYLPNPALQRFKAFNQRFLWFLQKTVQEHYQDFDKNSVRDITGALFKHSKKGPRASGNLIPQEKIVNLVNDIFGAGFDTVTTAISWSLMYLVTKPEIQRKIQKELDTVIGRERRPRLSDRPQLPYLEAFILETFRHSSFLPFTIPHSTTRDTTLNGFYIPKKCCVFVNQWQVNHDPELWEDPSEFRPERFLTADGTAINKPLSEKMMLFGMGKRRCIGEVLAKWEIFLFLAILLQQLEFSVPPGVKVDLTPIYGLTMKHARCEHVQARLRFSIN
The data set can be described thus: Drug level in human recombinant CYP1A2 expressed in insect cells coexpressing NADPH-P450 reductase measured per pmol of enzyme treated with 50 uM cinobufagin at 37 degC after 30 mins by UFLC-DAD-ESI-MS analysis. The settings on record: 0.5 h.

Sequence of Cytochrome P450 3A4 (P08684 whole entry): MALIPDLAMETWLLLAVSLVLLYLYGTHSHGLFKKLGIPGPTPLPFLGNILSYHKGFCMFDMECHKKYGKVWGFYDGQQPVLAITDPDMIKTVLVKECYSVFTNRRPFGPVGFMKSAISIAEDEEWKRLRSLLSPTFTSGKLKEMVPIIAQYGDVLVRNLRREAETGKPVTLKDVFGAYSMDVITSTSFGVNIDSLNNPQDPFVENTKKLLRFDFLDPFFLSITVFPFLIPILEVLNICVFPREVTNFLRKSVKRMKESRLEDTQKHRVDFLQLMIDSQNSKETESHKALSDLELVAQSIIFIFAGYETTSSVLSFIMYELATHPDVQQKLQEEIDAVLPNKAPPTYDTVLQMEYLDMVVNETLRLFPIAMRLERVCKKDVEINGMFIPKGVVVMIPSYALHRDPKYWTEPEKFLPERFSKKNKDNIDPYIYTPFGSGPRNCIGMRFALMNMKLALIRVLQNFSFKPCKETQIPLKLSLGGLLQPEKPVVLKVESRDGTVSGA

`CC(=O)O[C@H]1[C@H]2O[C@]23[C@@H]2CC[C@@H]4C[C@@H](O)C[C@H](O)[C@]4(C)[C@H]2CC[C@]3(C)[C@H]1c1ccc(=O)oc1`: the Drug metabolism is on record as 14.01 pmol/min at Cytochrome P450 3A4; “metabolite_detected” in data set [1]; less than 0.01 pmol/min at Cytochrome P450 2E1; less than 0.01 pmol/min at Cytochrome P450 2A6; less than 0.01 pmol/min on Cytochrome P450 2C9; less than 0.01 pmol/min on Cytochrome P450 2C8. For the same molecule, the Drug metabolism on Cytochrome P450 1A2 was less than 0.01 pmol/min. Besides, in data set [2], the IC50 (as a rule, the concentration that inhibits the measured activity by half) was 370 nM.
Regarding `CC(=O)O[C@H]1[C@H]2O[C@]23[C@@H]2CC[C@@H]4C[C@@H](O)CC[C@]4(C)[C@H]2CC[C@]3(C)[C@H]1c1ccc(=O)oc1` [CINOBUFAGIN], the IC50 in data set [2] was determined as 49 nM.
`CC(=O)O[C@H]1[C@H]2O[C@]23[C@@H]2CC[C@]4(O)C[C@@H](O)CC[C@]4(C)[C@H]2CC[C@]3(C)[C@H]1c1ccc(=O)oc1` [CINOBUFOTALIN]: the Drug metabolism is recorded as 26.02 pmol/min at Cytochrome P450 3A4; “metabolite_detected” in data set [1]; less than 0.01 pmol/min at Cytochrome P450 2E1; less than 0.01 pmol/min on Cytochrome P450 2A6; less than 0.01 pmol/min on Cytochrome P450 2C9; less than 0.01 pmol/min at Cytochrome P450 2C8. Also, the Drug metabolism on Cytochrome P450 1A2 was less than 0.01 pmol/min. Also, the IC50 in data set [2] worked out at 8620 nM.
